Measurements from different studies.
Protocols differ between the studies behind these lines.
PTGS2: Prostaglandin G/H synthase 2 (PTGS2, Ovis aries, UniProt P79208)
GSK3B: Glycogen synthase kinase-3 beta (GSK3B, Homo sapiens, UniProt P49841)
MLNR: Motilin receptor (MLNR, Homo sapiens, UniProt O43193)
AVPR1A: Vasopressin V1a receptor (AVPR1A, Homo sapiens, UniProt P37288)

| target | test | test system | conditions | inhibition | Compound |
| --- | --- | --- | --- | --- | --- |
| [Pyruvate dehydrogenase (acetyl-transferring)] kinase isozyme 2, mitochondrial (PDK2, Homo sapiens, UniProt Q15119) | enzyme activity, inhibitor | – | 1 µM | 17% | CN1CC(Oc2cnc(C#N)cc2-c2ccn3nc(NC(=O)C4CC4)cc3c2)C1 |
| PTGS2 | enzyme activity, inhibitor, absorbance | – | 50 µM | 55.1% | O=c1c(O[C@@H]2O[C@H](CO)[C@@H](O)[C@H](O)[C@H]2O)c(-c2ccc(O)cc2)oc2cc(O)cc(O)c12 |
| GSK3B | enzyme activity, inhibitor, ADP detection | – | 100 µM | 14% | C[C@@H]1CN(c2c(F)c(N)c3c(=O)c(C(=O)O)cn(C4CC4)c3c2F)C[C@H](C)N1 |
| 1-phosphatidylinositol 3-phosphate 5-kinase (PIKFYVE, Homo sapiens, UniProt Q9Y2I7) | target engagement in cells, inhibitor, chemoproteomics | Huh-7 | 1 µM | -98.4% | CNc1cc(Oc2cc(C(=O)Nc3cc(N4CCN(C)CC4)cc(C(F)(F)F)c3)ccc2C)ncn1 |
| GSK3B | enzyme activity, inhibitor, ADP detection | – | 100 µM | 59.2% | O=c1c(-c2ccc(O)cc2)coc2cc(O)ccc12 |
| Phosphatidylinositol 4-kinase type 2-beta (PI4K2B, Homo sapiens, UniProt Q8TCG2) | enzyme activity, inhibitor | – | 10 µM | -11% | O=C(CSc1nc2nccnc2c(=O)n1CCc1ccccc1)Nc1nccs1 |
| MLNR | cell-free assay | – | 10 µM | 6.5% | Oc1cccc(Nc2nc(-c3ccc(F)cc3F)cs2)c1 |
| GSK3B | enzyme activity, inhibitor, ADP detection | – | 100 µM | 87.5% | O=C([O-])c1ccccc1-c1c2cc(I)c(=O)c(I)c-2oc2c(I)c([O-])c(I)cc12.[Na+].[Na+] |
| MAP kinase-activated protein kinase 2 (MAPKAPK2, Homo sapiens, UniProt P49137) | enzyme activity, inhibitor, FRET | – | 0.1 µM | -2% | CN(C)C1CCN(CC#Cc2nn(C3CCCC3)c3nc(NCc4ccccc4)ncc23)C1 (centres unmarked) |
| Protein mono-ADP-ribosyltransferase PARP11 (PARP11, Homo sapiens, UniProt Q9NR21) | enzyme activity, inhibitor | – | 10 µM | 26% | Ic1cccc2cnccc12 |
| GSK3B | enzyme activity, inhibitor, ADP detection | – | 100 µM | 75.3% | CC(=O)NCCc1ccc(O)c(-c2c(O)c(O)c3c(c2O)C(=O)c2c(cc(O)c(C(=O)O)c2C(=O)O)C3=O)c1 |
| AVPR1A | cell-free assay | – | 10 µM | 47.7% | O=C(c1ccc(Cl)cc1)N(Cc1ccccc1)C1CCCCC1 |
| PTGS2 | enzyme activity, inhibitor, absorbance | – | 50 µM | 52.2% | O=c1c(O)c(-c2ccc(O)cc2)oc2cc(O)cc(O)c12 |
| High affinity cGMP-specific 3',5'-cyclic phosphodiesterase 9A (PDE9A, Homo sapiens, UniProt O76083) | enzyme activity, inhibitor | – | 0.1 µM | 2% | CCN(CC)c1ccc(C2=NNC(=O)CC2C)cc1[N+](=O)[O-] (centres unmarked) |
| GSK3B | enzyme activity, inhibitor, ADP detection | – | 100 µM | 8.2% | O=C(C1CCCCC1)N1CC(=O)N2CCc3ccccc3C2C1 (centres unmarked) |
| MLNR | cell-free assay | – | 10 µM | 21.6% | COc1cc(NC(C)=O)c(Cl)cc1C(=O)Nc1nccs1 |
| PTGS2 | enzyme activity, inhibitor, absorbance | – | 50 µM | 66.3% | O=c1c(O)c(-c2ccc(O)cc2)oc2cc(O[C@@H]3O[C@H](CO)[C@@H](O)[C@H](O)[C@H]3O)cc(O)c12 |
| GSK3B | enzyme activity, inhibitor, ADP detection | – | 100 µM | 25.3% | COC(=O)C1=C(C#N)NC(C)=C(C(=O)OC(C)C)C1c1cccc([N+](=O)[O-])c1 (centres unmarked) |
| PTGS2 | enzyme activity, inhibitor, absorbance | – | 50 µM | 53.8% | C[C@@H]1O[C@@H](OC[C@H]2O[C@@H](Oc3c(-c4ccc(O)cc4)oc4cc(O)cc(O)c4c3=O)[C@H](O[C@@H]3O[C@H](CO)[C@@H](O)[C@H](O)[C@H]3O)[C@@H](O)[C@@H]2O)[C@H](O)[C@H](O)[C@H]1O |
| AVPR1A | ligand displacement, radioligand | – | 10 µM | < 10% | O=C1N=C(N2CCCCN2)S/C1=C\c1ccc(F)cc1O |
